Source: ChEMBL document CHEMBL1151957, “Design and synthesis of novel C14-hydroxyl substituted triptolide derivatives as potential selective antitumor agents” (J Med Chem, 2009)
Active and inactive are the calls of the source. The calls are words filed in the database; no cut-off is given here.

Tests used:
SK-OV-3 [1] = experiment: Cytotoxicity against human SKOV3 cells by SRB assay; format: functional, cell-based
Summary of the method: (§1)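 Cells grown in RPMI 1640 with 10% heat-inactivated FBS, 2 mmol/L glutamine, 10 mmol/L HEPES pH 7.4, 5% CO2, 37 °C; MCF-7/ADR also given 1 mmol/L pyruvate and 0.01 mg/mL insulin. Treated in triplicate with graded concentrations for 72 h at 37 °C, read by SRB. IC50 (50% growth inhibition vs control) by logit method; three independent experiments.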

MDA-MB-468 = experiment: Cytotoxicity against human MDA-MB-468 cells by SRB assay; format: functional, cell-based; summary of the method: as §1
PC-3 [2] = experiment: Cytotoxicity against human PC3 cells by SRB assay; format: functional, cell-based; summary of the method: as §1
K562 = experiment: Cytotoxicity against human K562 cells after 72 hrs by MTT assay; format: functional, cell-based; conditions: K562, 72 h
Summary of the method: (§2)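 Cells grown at 37 °C in 5% CO2 in RPMI 1640 with 10% heat-inactivated FBS, glutamine, antibiotics and HEPES; MCF-7 medium also had sodium pyruvate and insulin. Cells in 96-well plates were treated in triplicate with graded concentrations for 72 h at 37 °C. Read-out was MTT for leukemia lines and SRB for solid-tumor lines. IC50 was set relative to control by the logit method, as mean ± SD of three independent experiments.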

U-251 = experiment: Cytotoxicity against human U251 cells after 72 hrs […]; format: functional, cell-based; conditions: U-251, 72 h; summary of the method: as §2
SMMC-7721 = experiment: Cytotoxicity against human SMMC7721 cells after 72 hrs […]; format: functional, cell-based; conditions: SMMC-7721, 72 h; summary of the method: as §2
HCT-116 = experiment: Cytotoxicity against human HCT116 cells after 72 hrs […]; format: functional, cell-based; conditions: HCT-116, 72 h; summary of the method: as §2
MKN-28 = experiment: Cytotoxicity against human MKN28 cells after 72 hrs […]; format: functional, cell-based; conditions: MKN-28, 72 h; summary of the method: as §2
A549 = experiment: Cytotoxicity against human A549 cells after 72 hrs by SRB assay; conditions: A549, 72 h
[3] = Cytotoxicity against human SW1116 cells after 72 hrs by […]; format: functional, cell-based; conditions: SW 1116, 72 h; summary of the method: as §2
MOLT-4 = experiment: Cytotoxicity against human MOLT4 cells after 72 hrs by MTT assay; format: functional, cell-based; conditions: MOLT-4, 72 h; summary of the method: as §2
MCF7 = experiment: Cytotoxicity against human MCF7 cells after 72 hrs […]; format: functional, cell-based; conditions: MCF7, 72 h; summary of the method: as §2
KB = experiment: Cytotoxicity against human KB cells after 72 hrs […]; format: functional, cell-based; summary of the method: as §2
MDA-MB-231 = experiment: Cytotoxicity against human MDA-MB-231 cells after 72 hrs […]; format: functional, cell-based; conditions: MDA-MB-231, 72 h; summary of the method: as §2
HeLa = experiment: Cytotoxicity against human HeLa cells after 72 hrs […]; format: functional, cell-based; summary of the method: as §2
[4] = Cytotoxicity against human 786-O cells after 72 hrs […]; format: functional, cell-based; conditions: 786-0, 72 h; summary of the method: as §2
SK-OV-3 [5] = experiment: Cytotoxicity against human SKOV3 cells after 72 hrs by […]; format: functional, cell-based; conditions: SK-OV-3, 72 h; summary of the method: as §2
SGC-7901 = experiment: Cytotoxicity against human SGC7901 cells after 72 hrs by SRB assay; conditions: SGC-7901, 72 h
DU-145 = experiment: Cytotoxicity against human DU145 cells after 72 hrs by […]; format: functional, cell-based; conditions: DU-145, 72 h; summary of the method: as §2
[6] = Cytotoxicity against human HO8910 cells after 72 hrs by […]; format: functional, cell-based; conditions: HO-8910, 72 h; summary of the method: as §2
HCT-15 = experiment: Cytotoxicity against human HCT15 cells after 72 hrs […]; format: functional, cell-based; conditions: HCT-15, 72 h; summary of the method: as §2
[7] = Cytotoxicity against human Rh30 cells after 72 hrs by […]; format: functional, cell-based; conditions: SJRH30, 72 h; summary of the method: as §2
Bel-7402 = experiment: Cytotoxicity against human Bel7402 cells after 72 hrs by […]; format: functional, cell-based; conditions: Bel-7402, 72 h; summary of the method: as §2
PC-3 [8] = experiment: Cytotoxicity against human PC3 cells after 72 hrs by […]; format: functional, cell-based; conditions: PC-3, 72 h; summary of the method: as §2
MDR = experiment: Cytotoxicity against multidrug-resistant human KB/VCR cells by SRB assay in presence of MDR reversing agent verapamil; format: functional, cell-based
Summary of the method: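 KB/VCR cells exposed to test agents together with the MDR reversal agent verapamil. Growth inhibition was read by SRB assay after 72 h treatment; each point is the mean of three independent experiments.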

For `CC(C)[C@]12O[C@H]1[C@@H]1O[C@]13[C@]1(O[C@H]1C[C@H]1C4=C(CC[C@@]13C)C(=O)OC4)[C@]21COS(=O)(=O)O1`, the IC50 (SK-OV-3 [1]) was greater than 100000 nM, the IC50 (MDA-MB-468) was greater than 100000 nM and the IC50 (PC-3 [2]) was 13900 nM.

Compound `CC(C)[C@]12O[C@H]1[C@@H]1O[C@]13[C@]1(O[C@H]1C[C@H]1C4=C(CC[C@@]13C)C(=O)OC4)[C@@H]2O` [TRIPTOLIDE] has an IC50 (K562) of 50 nM, an IC50 (U-251) of 49 nM and an IC50 (SMMC-7721) of 18 nM. For the same compound, the IC50 (HCT-116) was 10 nM, the IC50 (MKN-28) was 200 nM and the IC50 (A549) was 59 nM. For the same compound, the IC50 [3] was 52 nM, the IC50 (SK-OV-3 [1]) was 9 nM and the IC50 (MOLT-4) was 17 nM. It also gave an IC50 (MCF7) of 19 nM, an IC50 (MDA-MB-468) of 10 nM and an IC50 (KB) of 43 nM. For the same compound, the IC50 (PC-3 [2]) was 20 nM, the IC50 (MDA-MB-231) was 24 nM and the IC50 (HeLa) was 47 nM. For the same compound, the IC50 [4] was 22 nM, the IC50 (SK-OV-3 [5]) was 10 nM and the IC50 (SGC-7901) was 15 nM. It also gave an IC50 (DU-145) of 24 nM, an IC50 [6] of 28 nM and an IC50 (HCT-15) of 29 nM. For the same compound, the IC50 [7] was 14 nM, the IC50 (Bel-7402) was 20 nM and the IC50 (PC-3 [8]) was 43 nM.

For `CC(C)[C@]12O[C@H]1[C@@H]1O[C@]13[C@]1(O[C@H]1C[C@H]1C4=C(CC[C@@]13C)C(=O)OC4)[C@H]2O` [EPITRIPTOIIDE], the IC50 (SK-OV-3 [1]) was 790 nM, the IC50 (MDA-MB-468) was 1320 nM and the IC50 (PC-3 [2]) was 1600 nM.

Work on `CC(C)[C@]12O[C@H]1[C@@H]1O[C@]13[C@]1(O[C@H]1C[C@H]1C4=C(CC[C@@]13C)C(=O)OC4)[C@]2(O)CO` yielded an IC50 (SK-OV-3 [1]) greater than 100000 nM, an IC50 (MDA-MB-468) greater than 100000 nM and an IC50 (PC-3 [2]) greater than 100000 nM.

With `CC[C@]1(O)C[C@H]2CN(CCc3c([nH]c4ccccc34)[C@@](C(=O)OC)(c3cc4c(cc3OC)N(C=O)[C@H]3[C@@](O)(C(=O)OC)[C@H](OC(C)=O)[C@]5(CC)C=CCN6CC[C@]43[C@@H]65)C2)C1` the Activity (MDR) was “Active”.
